Assay results reported in paper PMC9231628 (Proceedings of the National Academy of Sciences of the …, 2022).
One block for each molecule: values may come before it.

Tests used:
Oncopeltus Na+/K+-ATPase = test: Na+/K+-ATPase inhibition assay, Oncopeltus neural enzyme; format: biochemical, Oncopeltus fasciatus; conditions: from Fig. 3
Summary of the method: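 Neural-tissue enzyme; stocks in 20% DMSO/H₂O (5 mM, or 1 mM for one test compound). Six-point 1/10 dilution series, diluted 1:5 into Tris-buffered ATP, NaCl, KCl, MgCl₂ plus enzyme; 37 °C, 20 min, shaking. Stopped with 10% SDS; Pi by Taussky–Shorr at 700 nm. Background: 10 mM ouabain, no KCl. IC50 from four-parameter logistic mixed model; ratios use monarch enzyme or ouabain IC50s.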

monarch Na+/K+-ATPase = monarch Na+/K+-ATPase (Danaus plexippus, UniProt K0G7C4); conditions: monarch enzyme; cited from earlier work
Sequence of monarch Na+/K+-ATPase (K0G7C4 1-1009): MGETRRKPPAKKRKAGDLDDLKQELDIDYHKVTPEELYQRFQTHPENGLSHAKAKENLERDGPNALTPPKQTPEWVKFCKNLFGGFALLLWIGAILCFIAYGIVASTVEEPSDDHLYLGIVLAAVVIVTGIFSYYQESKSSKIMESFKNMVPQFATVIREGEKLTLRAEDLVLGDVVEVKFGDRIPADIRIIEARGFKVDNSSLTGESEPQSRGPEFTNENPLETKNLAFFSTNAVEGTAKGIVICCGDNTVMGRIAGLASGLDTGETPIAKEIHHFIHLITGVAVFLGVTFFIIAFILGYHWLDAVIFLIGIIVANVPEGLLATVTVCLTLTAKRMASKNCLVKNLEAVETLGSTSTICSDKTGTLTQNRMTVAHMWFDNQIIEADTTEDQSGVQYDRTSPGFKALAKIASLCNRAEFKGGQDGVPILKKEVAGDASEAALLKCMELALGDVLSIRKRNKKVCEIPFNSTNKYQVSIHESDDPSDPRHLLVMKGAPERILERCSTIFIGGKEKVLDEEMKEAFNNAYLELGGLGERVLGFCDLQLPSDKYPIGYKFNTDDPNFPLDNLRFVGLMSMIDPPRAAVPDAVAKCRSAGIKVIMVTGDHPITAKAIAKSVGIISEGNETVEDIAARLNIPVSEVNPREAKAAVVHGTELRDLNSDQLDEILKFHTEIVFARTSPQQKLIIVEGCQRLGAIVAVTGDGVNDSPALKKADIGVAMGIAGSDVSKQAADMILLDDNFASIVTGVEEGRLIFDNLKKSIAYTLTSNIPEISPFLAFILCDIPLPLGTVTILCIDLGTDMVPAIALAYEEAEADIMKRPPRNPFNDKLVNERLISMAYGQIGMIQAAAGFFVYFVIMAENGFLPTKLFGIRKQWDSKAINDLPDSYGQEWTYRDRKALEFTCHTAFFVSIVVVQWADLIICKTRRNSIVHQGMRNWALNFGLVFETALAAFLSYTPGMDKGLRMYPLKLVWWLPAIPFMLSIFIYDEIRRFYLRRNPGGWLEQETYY

monarch butterflies = conditions: cited from earlier work
Oncopeltus fasciatus = test: Laboratory rearing on A. syriaca seeds: sequestration of seed cardenolides; format: in vivo; conditions: bugs reared on A. syriaca seeds from Ithaca, NY
Summary of the method: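 Field-collected Oncopeltus (Ithaca, NY) reared on a pooled A. syriaca seed lot for fewer than five generations. Whole adults and seeds, 50 mg ground freeze-dried each, extracted in methanol with 20 µg digitoxin internal standard. Analysed by C18 HPLC-UV (acetonitrile/water gradient, 218 nm), with cardenolides taken as peaks with a 214–222 nm maximum. Quantified by peak area against digitoxin on a dry-mass basis; HRMS for identification.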

Molecule: C[C@@H]1O[C@@H](O[C@H]2C[C@@H](O)[C@]3(CO)[C@H]4[C@H](O)C[C@]5(C)[C@@H](C6=CC(=O)OC6)CC[C@]5(O)[C@@H]4CC[C@]3(O)C2)[C@H](O)[C@H](O)[C@H]1O [Ouabain, ouabain]
- advantage (tolerance) of Oncopeltus enzyme over monarchs (Oncopeltus Na+/K+-ATPase): 2 fold

Molecule: C[C@@H]1C[C@@]2(NCCS2)[C@]2(O)O[C@@H]3C[C@@]4(C=O)[C@@H](CC[C@@H]5[C@@H]4CC[C@]4(C)[C@@H](C6=CC(=O)OC6)CC[C@]54O)C[C@H]3O[C@@H]2O1 [Voruscharin, voruscharin]
- IC50 (monarch Na+/K+-ATPase): 2000 nM
- effect on monarch growth (monarch butterflies): negatively impacts monarch growth

- share of the total cardenolides in bugs (Oncopeltus fasciatus): 33%
Molecule: Aspecioside A
